Measured values pooled from the literature.
Lines come from different studies, so protocols differ.
Target: Glycogen synthase kinase-3 beta (GSK3B, Homo sapiens, UniProt P49841)
Action: inhibitor

Compound | assay | test system | conditions | inhibition
Nc1nc(Nc2ccc(S(N)(=O)=O)cc2)sc1C(=O)c1ccccc1[N+](=O)[O-] | enzyme activity |  | 0.1 µM | 60 to 66%
C=CC(=O)Nc1cc(Nc2nccc(Nc3cc(Cl)c(F)cc3C(C)(C)O)n2)c(OC)cc1N1CC[C@@H](N(C)C)C1 | enzyme activity |  | 1 µM | 9%
CCN(CC)CCNC(=O)c1c(C)[nH]c(/C=C2\C(=O)Nc3ccc(F)cc32)c1C | enzyme activity |  | 0.3 µM | -4%
CC/C(=N\NC(=O)NCc1cccc(O)c1)c1ccc(O)c(C)c1O | enzyme activity |  | 0.1 µM | 8.6%
CC(C)NCC(O)c1ccc(NS(C)(=O)=O)cc1 (centres unmarked) | enzyme activity, ADP detection |  | 100 µM | 8.4%
COc1cc2ncnc(Nc3ccc(Oc4ccccc4)cc3C)c2cc1OC | enzyme activity |  | 1 µM | -2%
CN(C)C1CCN(CC#Cc2nn(C3CCCC3)c3nc(NCc4ccccc4)ncc23)C1 (centres unmarked) | enzyme activity, FRET |  | 1 µM | -1%
CCCCNc1ncc2c(-c3ccc(F)cc3)nn(C[C@H]3CC[C@H](N)CC3)c2n1 | target engagement in cells, chemoproteomics |  | 20 mM | 4.2%
COc1ccc2c(c1)O[C@H]1c3ccc(OC)cc3OC[C@@H]21 | enzyme activity, ADP detection |  | 100 µM | 32.9%
O=C(CSc1nc2nccnc2c(=O)n1CCc1ccccc1)Nc1nccs1 | enzyme activity |  | 10 µM | -5%
COc1ccc(-c2nc3ccc(C4=NNC(=O)CC4C)cc3[nH]2)cc1 (centres unmarked) | enzyme activity, ADP detection |  | 100 µM | 21.5%
CNc1cc(Oc2cc(C(=O)Nc3cc(N4CCN(C)CC4)cc(C(F)(F)F)c3)ccc2C)ncn1 | target engagement in cells, chemoproteomics | Huh-7 | 1 µM | -17.6%
COc1cc(-c2coc3cc(OC)c(OC)c(OC)c3c2=O)cc(OC)c1OC | enzyme activity, ADP detection |  | 100 µM | 3%
c1ccc(CNc2nc(N3CCOc4ccccc43)nc3c2CCCC3)cc1 | target engagement in cells, chemoproteomics |  | 20 mM | -3.9%
